From ChEMBL document CHEMBL4513216, “Probing the Open Global Health Chemical Diversity Library for Multistage-Active Starting Points for Next-Generation Antimalarials” (ACS Infect Dis, 2020)

Experiment: Toxicity liver stage against HepG2, at 10uM
Type: cell-based
Parameters: test concentration 10 uM, cell line HepG2-A16-CD81EGFP
Details: human, HepG2-A16-CD81EGFP cells; read-out: INHIBITION
In short: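 Uninfected HepG2-A16-CD81EGFP cells, 3 × 10^3 per well, 1536-well, plated on prespotted compound at 10 μM final, parasite-free screening media added to match infected plates; puromycin 10 μM positive, DMSO 0.5% negative; run in parallel with 48 h PbLuc assay at 37 °C, 5% CO2; viability by CellTiter-Glo luminescence, normalized to controls.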

SMILES	cytotoxicity at 10 µM
Cc1n[nH]c(C2CN(CCCOc3ccc(F)cc3)CCO2)n1 (stereo unspecified)	-5.76%
CC(C)(C)NC(=O)NCc1cnn2ccccc12	-11.9%
N#Cc1ccc(CNC(=O)NCCNC(=O)C2CCCC2)c(F)c1	4.17%
COCCCN(Cc1ccccn1)S(=O)(=O)Cc1ccccc1	14.4%
CCN(CC)S(=O)(=O)c1ccc2c(c1)N(Cc1cccnc1)C(=O)CS2	1.82%
Cc1ccc2oc(C(=O)N3CCCC(n4nc(C)nc4C)C3)cc2n1 (stereo unspecified)	-7.39%
COc1ccc(NC(=O)N(C)Cc2ccco2)cn1	-11.8%
CCNC(=O)[C@@H]1C[C@H](NC(=O)c2cncnc2C)CN1Cc1ccsc1	2.12%
Cc1ccc(CNC(c2ccccc2)c2nccn2C)cc1C (stereo unspecified)	0.323%
O=C(NCc1ccccc1)N1CCC(Oc2ncccc2Br)CC1	18.3%
Cc1ccc(CC(=O)N2CCCC(c3nc(C)cs3)C2)cn1 (stereo unspecified)	-8.13%
CC(C)N1CCCC1c1csc(N)n1 (stereo unspecified)	2.33%
COc1cc(NCCNC(=O)c2cc[nH]c2C)cc(OC)c1	-4.33%
O=C(Nc1ccc(CC(=O)N2CCSCC2)cc1)NC1CCCC1	-7.01%
CCc1csc(C2CCCN(C(=O)CCn3cc(C)cn3)C2)n1 (stereo unspecified)	1.82%
Cc1cccc(-n2ncc3c2CCCC3NCc2cnn(C)c2C)c1C (stereo unspecified)	13.8%
COc1ccccc1NC(=O)NCC(O)c1ccc(F)cc1F (stereo unspecified)	4.1%
c1ccc(CN2CCc3ncnc(C4CC4)c3CC2)cc1	-156%
Cc1cc(N2CCC(NC(=O)C3CC3)CC2)nc(-c2ccncc2)n1	-3.71%
Cn1nnnc1SCCNC1CCN(c2ccc3c(c2)OCO3)CC1	3.07%
CCc1ccc(C(=O)N2CCCN(Cc3csc(CC)n3)CC2)o1	-1.86%
CN(c1ccc2ccccc2c1)S(=O)(=O)c1cc(C(=O)O)cs1	1.2%
CCCc1n[nH]c(C2CN(C(=O)CCc3cscn3)CCO2)n1 (stereo unspecified)	-1.63%

SMILES	cytotoxicity at 10 µM
CC(C(=O)NCc1ccc(N2CCNC(=O)C2)cc1)c1cccs1 (stereo unspecified)	-4.43%
CC(=O)c1ccc(S(=O)(=O)N2CCCC2CN2CCCC2)cc1 (stereo unspecified)	-1.35%
COc1ccc(C(CNC(=O)c2c(C)noc2C)N(C)C)cc1 (stereo unspecified)	-13.1%
COCCN(Cc1sccc1C)C(=O)COc1cccnc1	-138%
C1CCC(NCC2(N3CCOCC3)CCSC2)C1 (stereo unspecified)	-10.8%
CC(C)c1nn(CC(=O)N2CCCC2)c(=O)c2c1cnn2C(C)(C)C	1.12%
CC(=O)N1CCN(C(=O)CCn2c(C)nc3ccccc3c2=O)CC1	-4.81%
CCC(CC)C(=O)N1CCc2nc(N3CCCC3)nc(C)c2CC1	1.79%
CCNC(=O)N1CCCC(C(=O)c2cccc(OC(C)C)c2)C1 (stereo unspecified)	8.62%
Cc1nccn1CCCC(=O)Nc1nc(C(C)C)nn1C	-1.37%
CCc1nccn1C1CCCN(C(=O)c2csc(C3CC3)n2)C1 (stereo unspecified)	-9.39%
CNC(=O)c1cnc2n1CCN(Cc1cccnc1)C2	8.88%
Cc1ccccc1CC1(C(=O)O)CCCN(c2ncccn2)C1 (stereo unspecified)	1.25%
CN(C)c1cccc(C(=O)N2CCCc3cc(OC(F)(F)F)ccc32)c1	-44.4%
COc1ccc(CN2CC[C@H](c3nc4cccc(C(N)=O)c4[nH]3)C2)cc1	12.1%
CN(C)C(=O)c1cc2c(nc1NCC1CC1)CCNCC2	8.39%
CSc1ncccc1C(=O)NCCC(O)c1cc(C)oc1C (stereo unspecified)	1.95%
Cc1ccc(C)c(S(=O)(=O)NCCC(=O)NCc2ccoc2)c1	-11.5%
Cc1nc(N2CCOCC2)nc2c1CCN(Cc1ccsc1)CC2	-130%
COc1ccc(F)cc1C(=O)N1CCn2c(nnc2C(F)(F)F)C1	-7.61%
Fc1ccc(CNCc2cc(Br)c3c(c2)OCO3)cc1	0.658%
Cc1nnc(CN(Cc2ccc3c(c2)OCO3)C2CCC(C)CC2)o1 (stereo unspecified)	-1.89%
Nc1nc(CN2CCCCC2Cn2cncn2)nc2ccccc12 (stereo unspecified)	-15.6%
